Assay results pooled from the literature.
Lines come from different studies, so protocols differ.
SETD7: Histone-lysine N-methyltransferase SETD7 (SETD7, Homo sapiens, UniProt Q8WTS6)
HSD11B1: 11-beta-hydroxysteroid dehydrogenase 1 (HSD11B1, Homo sapiens, UniProt P28845)
SLC10A2: Ileal sodium/bile acid cotransporter (SLC10A2, Homo sapiens, UniProt Q12908)
MMP2: 72 kDa type IV collagenase (MMP2, Homo sapiens, UniProt P08253)
CNR2: Cannabinoid receptor 2 (CNR2, Homo sapiens, UniProt P34972)
ADRB2: Beta-2 adrenergic receptor (ADRB2, Homo sapiens, UniProt P07550)

Structure (SMILES) | target | test | conditions | inhibition
CCN(c1cc(C#CCN2CCOCC2)cc(C(=O)NCc2c(C)cc(C)[nH]c2=O)c1C)[C@H]1CC[C@H](N(C)CCOC)CC1 | SETD7 | enzyme activity, inhibitor | 1 µM | 6%
CN(C)CCCN1c2ccccc2Sc2ccc(Cl)cc21 | HSD11B1 | enzyme activity, inhibitor | 20 µM, lysate | < 40%
CC(=O)N[C@H]1CSSC[C@@H](C(=O)N[C@H](Cc2c[nH]c3ccccc23)C(N)=O)NC(=O)[C@H](Cc2ccccc2)NC(=O)[C@H](CCCNC(=N)N)NC1=O | Melanocortin receptor 5 (MC5R, Homo sapiens, UniProt P33032) | ligand displacement, radioligand | 10 µM, 40 min | 0%
CN(C)c1ccc(C(=C2C=CC(=[N+](C)C)C=C2)c2ccc(N(C)C)cc2)cc1 | SETD7 | cell-free assay | 10 µM | 59%
C[C@@H](O)[C@H]1C(=O)N2C(C(=O)O)=C(S[C@@H]3CN[C@H](C(=O)N(C)C)C3)[C@H](C)[C@H]12 | SLC10A2 | transporter uptake, inhibitor, radiometric | 1 mM | < 10%
CN(C)c1ccc2nc3ccc(=[N+](C)C)cc-3sc2c1 | SETD7 | cell-free assay | 10 µM | 35%
O=C1N=C(N2CCCCN2)S/C1=C\c1ccc(F)cc1O | Galanin receptor type 2 (GALR2, Homo sapiens, UniProt O43603) | ligand displacement, radioligand | 10 µM | < 10%
CN1CCC(=C2c3ccccc3Sc3ccccc32)CC1 | SETD7 | cell-free assay | 10 µM | 41%
CC(C)c1c(C(=O)Nc2ccccc2)c(-c2ccccc2)c(-c2ccc(F)cc2)n1CC[C@@H](O)C[C@@H](O)CC(=O)O | HSD11B1 | enzyme activity, inhibitor | 20 µM, lysate | < 40%
COc1ccc2c(c1)c(CC(=O)O)c(C)n2C(=O)c1ccc(Cl)cc1 | SLC10A2 | transporter uptake, inhibitor, radiometric | 1 mM | 93.2%
N#Cc1cc(Cn2c(N3CCCC3)nc3ccccc32)ccc1F | D(1B) dopamine receptor (DRD5, Homo sapiens, UniProt P21918) | ligand displacement | 10 µM | 48.7%
Cc1cc(O)c(C=O)c2c1C(=O)Oc1c(C)c(O)c3c(c1O2)C(O)OC3=O (centres unmarked) | SETD7 | cell-free assay | 10 µM | 0%
NS(=O)(=O)c1cc2c(cc1Cl)NCNS2(=O)=O | SLC10A2 | transporter uptake, inhibitor, radiometric | 1 mM | 25.8%
CN1CC(Oc2cnc(C#N)cc2-c2ccn3nc(NC(=O)C4CC4)cc3c2)C1 | Cyclin-dependent kinase-like 3 (CDKL3, Homo sapiens, UniProt Q8IVW4) | enzyme activity, inhibitor | 1 µM | 1%
O=C(O)c1ncccc1O | MMP2 | enzyme activity, inhibitor, fluorescence | 1 mM | ~50%
CN1CCN(CCCOc2ccc(=O)n(-c3ccc(Cl)c(Cl)c3)n2)CC1 | CNR2 | ligand displacement | 1 µM | 27.4%

Structure (SMILES) | target | test | conditions | inhibition
CN(CCOc1ccc(CC2SC(=O)NC2=O)cc1)c1ccccn1 (centres unmarked) | HSD11B1 | enzyme activity, inhibitor | 20 µM, lysate | < 40%
C=CC1=C(C)c2cc3[nH]c(cc4nc(cc5[nH]c(cc1n2)c(C)c5CCC(=O)O)C(CCC(=O)O)=C4C)c(C)c3C=C | SETD7 | cell-free assay | 10 µM | 34%
Ic1cccc2cnccc12 | Protein mono-ADP-ribosyltransferase PARP6 (PARP6, Homo sapiens, UniProt Q2NL67) | enzyme activity, inhibitor | 10 µM | 11%
Oc1cccc(Nc2nc(-c3ccc(F)cc3F)cs2)c1 | CNR2 | cell-free assay | 10 µM | 35.3%
CNC(=O)c1cc(Oc2ccc(NC(=O)Nc3ccc(Cl)c(C(F)(F)F)c3)cc2)ccn1 | G protein-coupled receptor kinase 5 (GRK5, Homo sapiens, UniProt P34947) | enzyme activity, inhibitor | 10 µM | 0%
O=C(c1ccc(Cl)cc1)N(Cc1ccccc1)C1CCCCC1 | ADRB2 | cell-free assay | 10 µM | 1.6%
NS(=O)(=O)c1cc2c(cc1Cl)NC(C(Cl)Cl)NS2(=O)=O (centres unmarked) | SLC10A2 | transporter uptake, inhibitor, radiometric | 1 mM | 44.7%
O=C(O[C@@H]1Cc2c(O)cc(O)cc2O[C@@H]1c1cc(O)c(=O)c2c(O)c(O)cc([C@H]3Oc4cc(O)cc(O)c4C[C@H]3OC(=O)c3cc(O)c(O)c(O)c3)c2c1)c1cc(O)c(O)c(O)c1 | SETD7 | cell-free assay | 10 µM | 38%
CCCCNc1cc(C(=O)O)cc(S(N)(=O)=O)c1Oc1ccccc1 | SLC10A2 | transporter uptake, inhibitor, radiometric | 1 mM | 78.1%
CC(C)c1ncccc2nc(N)nc1-2 | MMP2 | enzyme activity, inhibitor | 50 µM | 52%
CC(C)(C#N)c1cc(Cn2cncn2)cc(C(C)(C)C#N)c1 | SLC10A2 | transporter uptake, inhibitor, radiometric | 1 mM | 36.8%
O=C(O)CCCCCCCCCCCC[C@@H]1C=CCC1 | SETD7 | cell-free assay | 10 µM | -48%
O=C(c1ccccc1)c1ccc2n1CCC2C(=O)O (centres unmarked) | SLC10A2 | transporter uptake, inhibitor, radiometric | 1 mM | < 10%
O=C(O)c1cc(O)c2c(c1)[C@H]([C@H]1c3cc(C(=O)O)cc(O)c3C(=O)c3c(O[C@@H]4O[C@H](CO)[C@@H](O)[C@H](O)[C@H]4O)cccc31)c1cccc(O[C@@H]3O[C@H](CO)[C@@H](O)[C@H](O)[C@H]3O)c1C2=O | SETD7 | cell-free assay | 10 µM | 36%
NS(=O)(=O)c1cc2c(cc1C(F)(F)F)NC(Cc1ccccc1)NS2(=O)=O (centres unmarked) | SLC10A2 | transporter uptake, inhibitor, radiometric | 1 mM | 64.5%
COc1cc(NC(C)=O)c(Cl)cc1C(=O)Nc1nccs1 | ADRB2 | cell-free assay | 10 µM | -8.3%
